CHT PAM: human CHT allosteric activation. Q9GZV3. CHT-expressing cells, membrane potential dye, choline EC20; hits give high values; LV-AA mutant CHT in HEK293 cells. B-score at 10 µM. actives 0.49% (n = 310,000). AID 488977;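 active = initial fluorescence not abnormally high and integrated response B-score, plate-corrected, over 3 SD above library mean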
Target sequence (Q9GZV3 whole entry, looked up): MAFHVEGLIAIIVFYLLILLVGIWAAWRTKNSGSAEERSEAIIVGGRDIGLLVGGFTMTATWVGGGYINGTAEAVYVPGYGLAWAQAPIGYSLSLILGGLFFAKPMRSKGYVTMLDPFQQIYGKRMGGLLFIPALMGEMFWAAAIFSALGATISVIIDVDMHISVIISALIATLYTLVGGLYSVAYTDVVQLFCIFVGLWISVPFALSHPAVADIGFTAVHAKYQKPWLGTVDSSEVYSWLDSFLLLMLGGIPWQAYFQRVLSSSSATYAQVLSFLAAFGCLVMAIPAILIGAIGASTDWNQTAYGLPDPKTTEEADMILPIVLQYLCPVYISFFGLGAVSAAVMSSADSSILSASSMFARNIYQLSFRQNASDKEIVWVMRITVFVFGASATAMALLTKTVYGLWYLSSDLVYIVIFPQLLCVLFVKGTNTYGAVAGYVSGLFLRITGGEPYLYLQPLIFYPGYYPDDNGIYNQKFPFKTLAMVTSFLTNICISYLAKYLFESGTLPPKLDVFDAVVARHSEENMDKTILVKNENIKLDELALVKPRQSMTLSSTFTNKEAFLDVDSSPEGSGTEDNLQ
T cruzi repl: blocks replication of Trypanosoma cruzi; inhibition, % (test concentration not listed); actives 1.4% (n = 300,000); T. cruzi beta-gal in NIH3T3, luminescence, 90 h;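 active = mean inhibition across valid replicates above about 55%, limit read from the data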;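 also: signal also drops with host cell toxicity which is not excluded here; 0% = plate median of DMSO wells and 100% = zero luminescence signal; higher percent means less beta-gal luminescence so fewer parasites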
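System: mouse NIH/3T3 fibroblasts infected with β-gal-expressing T. cruzi Tulahuen C4 / Input: NIH/3T3 cells, 5,000 per well / Buffer or medium: Low-serum DMEM with 2% FBS / Probe or stimulus: 5000 reporter trypomastigotes per well / Schedule: ≥90 h infection period, 3 h prior cell attachment / Measured by: GalScreen luminescence, 60 min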
PolyA inhibitor: yeast polyadenylation inhibition; S. cerevisiae SKY197-pL101 polyadenylation reporter, beta-gal luminescence; efflux-impaired pdr1/pdr3 knockout yeast; score 100 = 6 SD above DMSO; activity score, % at 12 µM; actives 0.02% (n = 300,000);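 active = lowest replicate activity score at least 50, where 100 means six control SD above control mean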;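 also: yeast exposed to compound for 9 h at 30 °C; higher score means more reporter readthrough which indicates perturbed polyadenylation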
CHT inh: inhibits the human high affinity choline transporter. actives 0.86% (n = 310,000). AID 488975. Q9GZV3. CHT-expressing cells, membrane potential dye, choline response; hits give low values. B-score at 10 µM;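 active = B-score over 3 SD under the library average, and starting fluorescence ratio not unusually high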;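 also: choline stimulus applied at its EC90 after an EC20 pre-addition; B-score computed on integrated fluorescence ratio after choline addition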
The depositor's hits bear a star; i = inactive; ? = inconclusive; nt = no result given. The list is not random: actives were taken first. Their share in the collection is about 2.6%.

SMILES | CHT PAM | T cruzi repl | PolyA inhibitor | CHT inh
Cc1ccc([N+](=O)[O-])cc1NC(=O)C1CCCC1 | i | -8.4 | 8.8 | i
CN(C)c1ccc(/C=C/c2ccc3ccccc3[n+]2C)cc1 | i | 60.0* | -14.3 | i
O=S(=O)(c1ccccc1)N1N=C(c2ccc(Br)cc2)CC1c1ccco1 (stereo not given) | i | 18.9 | -15.2 | i
CCCCCOC(=O)Nc1nnc(CCC)s1 | i | 47.2 | 1.0 | i
CN(CC(=O)Nc1ccc(F)c(F)c1F)c1cnccn1 | i | 63.7* | 12.2 | i
Cn1c(CNC(=O)c2ccco2)nnc1SCC(=O)c1ccc(Br)cc1 | i | -9.1 | 12.3 | i
CC(C)Cc1ccc(CN2CCCC(NC(=O)Cn3cnnn3)C2)cc1 (stereo not given) | i | ? | 20.9 | i
Cc1ccc2sc(N(CCCN(C)C)C(=O)CCS(=O)(=O)c3ccccc3)nc2c1C | i | 62.5* | -6.7 | i
Cc1ccc(-c2cc(=O)c3cc(Cl)ccc3[nH]2)cc1 | i | -20.0 | -4.7 | i
COc1ccc(C2=NN(C(=O)c3cccs3)C(c3ccccc3O)C2)cc1 (stereo not given) | i | 60.5* | -29.8 | i
O=C(O)c1ccc(C2SCC(=O)N2Cc2ccccc2)cc1 (stereo not given) | i | -16.7 | 6.6 | i
CCc1ccc(/C=N/n2c(COc3ccccc3)n[nH]c2=S)cc1 | i | -3.4 | -24.4 | i
COc1cc(OC)cc(OC(=O)C2CCN(C(=O)c3ccc(F)cc3)CC2)c1 | i | -12.5 | 2.0 | i
Cc1sc2cc3c(c(C(=O)c4ccccc4)[n+]2c1C)-c1cccc2cccc-3c12 | i | 73.8* | -51.4 | i
O=C(N/N=C/c1ccc([N+](=O)[O-])cc1)c1[nH]ncc1Br | i | -2.9 | -6.2 | i
O=c1c(C(c2ccccc2)c2c(O)sc3ccccc3c2=O)c(O)sc2ccccc12 | i | -11.3 | -4.1 | -5.24*
CNc1ncnc(Sc2ccc(Cl)cc2)c1[N+](=O)[O-] | i | 65.7* | -16.1 | i
COc1cc(Br)c(/C=C/c2ccc3cccc(O)c3n2)cc1OC | i | 57.0* | 9.0 | i
O=C1N/C(=N\N=C\c2ccccn2)SC1Cc1cccc(SC(F)F)c1 (stereo not given) | i | 69.0* | -31.4 | i
Cc1nc(N2CCC(C)CC2)c2c(C)c(C(=O)Nc3ccc(C(F)(F)F)cc3)sc2n1 | i | 61.1* | 5.4 | i
Cc1ccc(NC(=O)CC(O)(C(F)(F)F)C(F)(F)F)c(Br)c1 | i | -2.7 | -13.8 | -5.16*
CCc1ccc(Nc2n[n+](-c3ccccc3)c(-c3cc(OC)c(OC)cc3Br)s2)cc1 | i | 17.9 | -4.6 | i
CN(C)c1ccc(/C=C/c2cccc[n+]2[O-])cc1 | i | -8.7 | -12.0 | i
COc1ccc(NC(=O)CN(C)C(=O)c2cccc(S(=O)(=O)Nc3ccccc3Cl)c2)cc1 | i | 1.3 | 3.8 | i
O=[N+]([O-])c1ccc(O)c(C=Nc2ccc3c(c2)OCCO3)c1 | i | -15.5 | -35.9 | i
SMILES | CHT PAM | T cruzi repl | PolyA inhibitor | CHT inh
Cc1ccc2nc3c(cc(C(=O)NC4CCCC4)c(=N)n3CCCn3ccnc3)c(=O)n2c1 | 6.4* | 2.6 | -0.5 | i
CC(C)Cn1c(=S)[nH]c2ccccc2c1=O | i | -21.2 | -5.1 | i
COc1ccc(OC)c(/C=C/c2ccc3cccc(O)c3n2)c1 | i | 60.6* | 2.3 | i
O=C(C1CCCN(Cc2cccc(Cl)c2)C1)N1CCCCC1 (stereo not given) | i | 66.0* | -1.4 | i
COc1ccccc1OCC(=O)N/N=C/C=C/c1ccc([N+](=O)[O-])o1 | i | 57.7* | -24.0 | i
CC(C)COc1ccc(C(=O)Nc2scc(-c3ccc(Cl)cc3Cl)c2C(N)=O)cc1 | i | 55.1* | -4.8 | i
CN(C)C(CNC(=O)CCNC(=O)c1ccc(Cl)cc1)c1ccco1 (stereo not given) | i | -11.5 | -1.6 | i
COc1cc(Br)cc(/C=C/c2ccc3cccc(O)c3n2)c1O | i | 33.7 | -2.1 | i
COc1ccccc1C1CCN(Cc2ccc3ccccc3c2)CC1 | i | 58.5* | -6.0 | i
CCN(CC)S(=O)(=O)c1ccc(N2CCOCC2)c(NS(=O)(=O)c2ccc(C)cc2)c1 | i | -1.4 | 11.1 | i
